# Bioassay records (PubChem BioAssay)
# CSC inhib – cancer stem cell viability inhibitors, primary screen, luminescence | cancer stem cell-like cells viability | actives 1.1% (n = 300,000) | AID 2717, 2010 | inhibition, % at 7.5 µM; in the data active means inhibition above about 75%; tested in HMLE shEcad cells
# T cruzi repl – inhibitors of intracellular T. cruzi growth, primary screen, luminescence, NIH3T3 host cells. T. cruzi beta-gal in NIH3T3, 90 h. inhibition, % (test concentration not listed). actives 1.4% (n = 300,000);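 active means mean inhibition across valid replicates above about 55%, limit read from the data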;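 further: signal also drops with host cell toxicity which is not excluded here; 0% = plate median of DMSO wells and 100% = zero luminescence signal; higher percent means less beta-gal luminescence so fewer parasites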
#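 System: NIH/3T3 fibroblasts plus reporter T. cruzi. Medium: DMEM plus 2% FBS. Probe or stimulus: 5000 reporter trypomastigotes per well. Compound: single 50 nL compound addition per well in DMSO. Incubation: co-culture of at least 90 h after 3 h attachment. Detection: GalScreen β-gal luminescence, detergent lysis, 60 min. Evaluation: parasite load inhibition, %.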
# Beta cell apopt – inhibitors of cytokine-induced beta cell apoptosis, primary screen, luminescence; protection from apoptosis, % (no concentration beside the values); actives 0.8% (n = 300,000); AID 435005, 2010; INS-1E cytokine-induced death, ATP luminescence, 48 h; percent of positive-control rescue, neutral wells zero;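 active means Every replicate reaches about 75%, or at least half do and their mean reaches it too, limit read from the data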;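 further: 0% = cytokine-treated negative control wells and 100% = positive control rescue; higher means more ATP so stronger rescue from cytokine killing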
# SKKanGAS inh – S. pyogenes SKKanGAS growth inhibitors in kanamycin, primary screen, streptokinase expression inhibitor project, SKKanGAS strain, BacTiter-Glo luminescence; 6 h; AID 1662, 2009; actives 1.3% (n = 300,000); inhibition, % at 7.5 µM;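 active means mean replicate score, as percent of positive control median, at least 50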;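 further: strain carries kanamycin resistance gene driven by streptokinase promoter and grows in 40 µg/ml kanamycin; loss of luminescence reflects streptokinase promoter inhibition or plain growth inhibition; 0% = median of DMSO wells and 100% = positive control at its reference dose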
# Mdm2-MdmX inh – inhibitors of human Mdm2-MdmX association, primary screen, cell-based, luminescence, split luciferase, SaOS-2, uHTS; actives 3% (n = 330,000); AID 485346, 2010; SaOS-2 split-luciferase Mdm2/MdmX complementation; Protein Mdm4 (Homo sapiens) + E3 ubiquitin-protein ligase Mdm2 (Homo sapiens), …; inhibition, % at 8 µM;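 active means inhibition of at least 50% at 8 µM in the primary screen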
# Lmaj promast – Leishmania major promastigote growth inhibition, primary screen | Leishmania major promastigotes, resazurin fluorescence viability | inhibition, % at 10 µM | actives 9% (n = 200,000) | AID 1063, 2008; in the data active means inhibition above about 50%;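 further: promastigotes grown with compound for 44 hours at 28 °C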
# * marks the source's active call; other numbers are inactive results; · = not tested or not shown. Only some compounds are listed: those with a hit (about 9.4% of all), similar ones and a draw of the others.
SMILES,CSC inhib,T cruzi repl,Beta cell apopt,SKKanGAS inh,Mdm2-MdmX inh,Lmaj promast
CCN(Cc1ccccc1)C(c1cccs1)c1nnnn1C1CCCCC1 (stereo not given),38.6,56.2*,100.8*,-2.2,23.6,31.2
NC(=O)c1ccc(C(=O)N/N=C/c2cccc(Oc3ccccc3)c2)cc1,-5.2,1.5,5.6,10.1,12.5,·
Cc1ccc(-c2nnc(NC(=O)CCS(=O)(=O)c3ccccc3)o2)c(C)c1,·,1.1,·,1.7,13.3,·
CC(=O)Nc1ccc(Sc2ncnc3scc(-c4ccccc4)c23)cc1,2.2,15.0,-5.6,4.6,22.5,1.4
CN1CCC(N(C)C(=O)COc2ccccc2Cl)CC1,5.3,·,-1.8,·,-17.9,·
C=CCc1cccc(/C=N/NC(=O)C(=O)Nc2ccc(C)cc2)c1O,9.1,4.4,·,70.1*,4.2,-13.2
Cc1ccc(S(=O)(=O)c2c(C)cc(C)nc2Cl)c(C)c1,-18.6,59.1*,-4.4,3.7,-11.7,100.5*
CN(Cc1ccccc1)CC(O)COc1ccc(CNCCOc2cccnc2)cc1 (stereo not given),21.1,44.3,8.5,-1.3,7.0,84.3*
COc1ccc(NC(=O)[C@@H](NC(=O)c2ccccc2)C(C)C)cc1S(=O)(=O)N1CCCCC1,·,-3.0,·,0.7,-7.6,72.4*
CC[C@@H]1C=C(C(=O)O)[C@H](c2cccc(C)c2)N1S(=O)(=O)c1ccc(C)cc1,·,·,·,·,-6.6,·
Cc1ccc(NC(=O)c2cc(N3C(=O)C=CC3=O)ccc2N2CCOCC2)cc1,·,59.4*,·,12.7,·,-5.0
CCn1cc(C(=O)N2CCN(c3ccc(OC)cc3)CC2)c(=O)c2cc(S(=O)(=O)N3CCOCC3)ccc21,19.9,-7.6,5.4,-0.6,-15.3,·
Cc1ccc(-n2nc3c(c2NC(=O)/C=C\c2ccc4c(c2)OCO4)CSC3)cc1,-10.6,19.6,-2.2,4.7,6.1,92.6*
COc1ccccc1N1CCN(C(=O)c2ccc(S(=O)(=O)N3CCCC3)cc2)CC1,-3.3,0.6,-2.3,-6.0,10.7,62.6*
Cc1ccccc1NC(=O)CSc1nc(=O)n(CCN2CCOCC2)c2c1CCCC2,-0.2,0.7,-8.1,-17.9,-3.9,·
CC(C)(C)C1CCC(OCC(O)CN2CCCC2)CC1 (stereo not given),59.3,53.5,-1.9,-5.0,-13.4,99.8*
O=C1CC(C(=O)N2CCN(c3ccccc3)CC2)CN1Cc1ccccc1 (stereo not given),17.8,·,-3.1,·,7.3,·
CC1=NN(C(N)=S)C(=O)C1N=Nc1c(Br)cc(Br)cc1Br (stereo not given),76.6*,-0.3,13.3,66.3*,-19.9,·
CCN(CCCNC(=O)CC(C(=O)N1CCc2ccccc21)n1ccnc1)c1cccc(C)c1 (stereo not given),-1.8,35.4,-6.9,1.6,13.8,99.8*
CC1(c2ccccc2Br)NC(=O)N(CC(=O)N2CCc3ccccc3C2)C1=O (stereo not given),-18.3,·,-1.4,·,5.2,·
CC(=O)Nc1ccc(NC(=O)C(C)OC(=O)C23CC4CC(CC(Cl)(C4)C2)C3)cc1 (stereo not given),-2.5,·,-2.6,·,5.3,·
N#CCSc1nc2c(c(=O)n1Cc1ccco1)C1(CCCC1)Cc1ccccc1-2,83.0*,36.0,0.1,23.5,27.5,4.4
CCOC(=O)c1cc(C(C)(C)C)n(CCCN2CCOCC2)c1C,8.6,0.2,-3.6,-2.1,7.7,·
COc1ccc2c(c1)sc(=NC(=O)CS(=O)(=O)c1ccc(F)cc1)n2C,-11.4,63.3*,·,-8.4,12.1,·
CCOC(=O)C1CCN(Cc2ccc(OC)c(C)c2OC)CC1,4.3,5.0,-0.6,-6.3,-21.6,63.8*
CN(CC(=O)Nc1ccc(Cl)c(Cl)c1)C(=O)C1CCC1,-13.0,·,0.8,·,-2.8,·
O=C(Nc1ccc(Cc2ccncc2)cc1)C1CCC(N2C(=O)C3C4C=CC(C4)C3C2=O)CC1 (stereo not given),-11.2,16.8,3.7,-11.7,38.7,62.3*
O=C(CCOc1ccccc1F)N1CCN(c2ccccc2O)CC1,2.8,-1.1,-6.4,3.4,-22.5,12.9
COc1ccc(CNC(=O)C(=O)NCC2OCCN2S(=O)(=O)c2ccc(F)cc2)cc1 (stereo not given),-29.7,-3.3,-3.1,1.2,5.6,·
